The target in test [1] is T1, Stromelysin-1 (Homo sapiens, UniProt P08254). The test can be described thus: Inhibition of human MMP3 catalytic domain at 50 uM after 1 hr by fluorescent substrate assay. The gist of the method:
(§1)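 Single-concentration screen: each inhibitor tested at 50 µM against recombinant human MMP catalytic domain (MMP-1, MMP-2 or MMP-3) in a fluorescent substrate assay, with activity reported as percent inhibition.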

Test [2] addresses T2, Interstitial collagenase (Homo sapiens) (UniProt P03956).
T2 sequence (whole entry): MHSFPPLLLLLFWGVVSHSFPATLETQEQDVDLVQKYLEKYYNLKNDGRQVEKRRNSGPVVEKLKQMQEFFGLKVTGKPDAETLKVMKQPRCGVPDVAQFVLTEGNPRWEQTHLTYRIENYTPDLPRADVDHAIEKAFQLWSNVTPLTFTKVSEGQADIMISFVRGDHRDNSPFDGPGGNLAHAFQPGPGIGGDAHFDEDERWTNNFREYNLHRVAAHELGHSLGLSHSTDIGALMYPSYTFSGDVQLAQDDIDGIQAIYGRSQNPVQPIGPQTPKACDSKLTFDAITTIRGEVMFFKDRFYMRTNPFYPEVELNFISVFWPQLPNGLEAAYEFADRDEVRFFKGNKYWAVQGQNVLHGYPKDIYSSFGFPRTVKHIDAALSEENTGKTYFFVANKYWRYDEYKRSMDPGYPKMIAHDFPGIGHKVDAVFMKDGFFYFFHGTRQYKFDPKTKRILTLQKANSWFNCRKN
The test can be described thus: Inhibition of human MMP1 catalytic domain at 50 uM after 1 hr by fluorescent substrate assay. The gist of the method: as §1

For test [3], the target named is T3, 72 kDa type IV collagenase (Homo sapiens, UniProt P08253). Kind of test: Inhibition of human MMP2 catalytic domain at 50 uM after 1 hr by fluorescent substrate assay. The gist of the method:
as §1
Target sequence in this assay (P08253 110-660 limits assumed): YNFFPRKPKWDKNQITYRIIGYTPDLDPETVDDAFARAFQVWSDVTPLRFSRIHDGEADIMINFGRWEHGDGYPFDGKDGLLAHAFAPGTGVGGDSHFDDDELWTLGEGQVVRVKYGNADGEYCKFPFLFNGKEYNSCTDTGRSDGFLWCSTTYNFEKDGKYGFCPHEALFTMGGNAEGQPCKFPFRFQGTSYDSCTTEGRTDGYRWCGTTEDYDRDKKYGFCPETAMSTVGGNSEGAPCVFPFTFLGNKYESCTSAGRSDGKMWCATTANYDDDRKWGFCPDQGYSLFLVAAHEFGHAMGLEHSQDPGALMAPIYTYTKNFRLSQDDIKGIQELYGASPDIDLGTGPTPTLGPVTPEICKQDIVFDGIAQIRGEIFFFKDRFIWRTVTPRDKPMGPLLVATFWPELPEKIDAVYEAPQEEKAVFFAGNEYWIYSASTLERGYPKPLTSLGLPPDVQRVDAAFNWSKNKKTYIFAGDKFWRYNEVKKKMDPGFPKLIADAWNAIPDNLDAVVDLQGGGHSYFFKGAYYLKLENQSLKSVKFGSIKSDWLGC

Test [4] has as its target T4, Interstitial collagenase (Homo sapiens, UniProt P03956).
T4 sequence (P03956 whole entry): T2 sequence (whole entry)
The test can be described thus: Inhibition of human MMP1 catalytic domain by fluorescent substrate assay. The gist of the method:
(§2)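 IC50 against human MMP catalytic domain (MMP-1, MMP-2 or MMP-3) from a fluorescent substrate assay. It was determined only for inhibitors showing relatively strong inhibition in the 50 µM screen.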

In test [5] the target is T3, 72 kDa type IV collagenase. Kind of test: Inhibition of human MMP2 catalytic domain by fluorescent substrate assay. The gist of the method:
as §2
Target sequence in this assay (P08253 whole entry, the tested form may be a part): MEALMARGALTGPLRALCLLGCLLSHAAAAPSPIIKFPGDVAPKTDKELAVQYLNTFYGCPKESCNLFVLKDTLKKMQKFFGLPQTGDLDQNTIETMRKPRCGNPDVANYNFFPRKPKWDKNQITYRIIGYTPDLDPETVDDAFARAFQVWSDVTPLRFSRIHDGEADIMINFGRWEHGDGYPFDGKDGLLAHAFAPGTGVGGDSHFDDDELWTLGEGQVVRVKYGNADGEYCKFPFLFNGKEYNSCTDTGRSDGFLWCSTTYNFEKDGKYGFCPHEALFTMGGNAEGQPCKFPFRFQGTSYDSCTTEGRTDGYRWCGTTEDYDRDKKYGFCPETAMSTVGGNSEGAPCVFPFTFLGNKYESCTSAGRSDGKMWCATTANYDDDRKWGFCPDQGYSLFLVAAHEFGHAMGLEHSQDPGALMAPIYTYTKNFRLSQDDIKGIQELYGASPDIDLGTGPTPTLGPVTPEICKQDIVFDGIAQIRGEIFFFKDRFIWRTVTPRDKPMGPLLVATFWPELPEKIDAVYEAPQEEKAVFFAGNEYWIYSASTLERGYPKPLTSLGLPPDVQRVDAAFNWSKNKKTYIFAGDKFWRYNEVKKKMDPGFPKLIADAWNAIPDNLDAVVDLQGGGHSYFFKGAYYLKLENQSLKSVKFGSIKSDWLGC

Test [6] has as its target T1, Stromelysin-1. The test can be described thus: Inhibition of human MMP3 catalytic domain by fluorescent substrate assay. The gist of the method: as §2

T1 sequence (P08254 whole entry, the tested form may be a part): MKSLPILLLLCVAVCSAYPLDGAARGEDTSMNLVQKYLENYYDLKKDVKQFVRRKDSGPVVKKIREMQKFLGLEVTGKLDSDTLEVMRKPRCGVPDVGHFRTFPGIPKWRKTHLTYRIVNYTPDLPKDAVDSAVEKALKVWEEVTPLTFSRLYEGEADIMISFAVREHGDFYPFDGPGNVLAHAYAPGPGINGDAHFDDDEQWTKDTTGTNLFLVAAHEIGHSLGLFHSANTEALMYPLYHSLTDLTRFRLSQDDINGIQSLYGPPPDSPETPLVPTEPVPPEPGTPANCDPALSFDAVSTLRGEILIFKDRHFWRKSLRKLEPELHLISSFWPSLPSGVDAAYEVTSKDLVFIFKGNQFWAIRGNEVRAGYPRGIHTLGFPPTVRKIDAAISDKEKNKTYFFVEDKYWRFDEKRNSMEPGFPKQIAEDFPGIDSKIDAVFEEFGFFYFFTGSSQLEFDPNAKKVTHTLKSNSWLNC

In the case of `COc1ccc(CNC(=O)c2oc(C)cc(=O)c2O)cc1`, the inhibition in test [1] was 93%; in test [2], 29%; in test [3], 26%.

Take `COc1ccc(CNC(=O)c2oc(C)cc(=S)c2O)cc1`: the inhibition turned out to be 97% in test [1], 70% in test [2] and 94% in test [3]. In addition, the IC50 is 30 µM in test [4], 19 µM in test [5] and 16.4 µM in test [6].

`Cc1cc(=O)c(O)c(C(=O)NCc2ccc(O)cc2)o1`: the values for the inhibition in test [1], in test [2] and in test [3] were 94%, 66% and 25%, respectively. This compound also returned an IC50 in test [6] of 3.7 µM.

The compound `Cc1cc(=O)c(O)c(C(=O)NCc2ccc(-c3ccccc3)cc2)o1` yielded an IC50 in test [4] of more than 50 µM.

In test [6], `Cc1cc(=S)c(O)c(C(=O)NCc2ccc(-c3ccccc3)cc2)o1` showed an IC50 of 5.6 µM.

Consider `O=C(NCc1ccc(-c2ccccc2)cc1)c1cc(=S)c(O)co1`, for which the inhibition is 91% in test [1], 62% in test [2] and 98% in test [3]. For the same compound, the concentration for half-maximal inhibition (IC50) in test [4] came out at 44 µM; in test [5], 14.4 µM; in test [6], 13.3 µM.

Take `COc1ccc(CNC(=O)c2cc(=O)c(O)co2)cc1`: the values for the inhibition in test [1], in test [2] and in test [3] were 22%, 16% and 11%, respectively.

As for `COc1ccc(CNC(=O)c2c(C)oc(CO)c(O)c2=O)cc1`, the inhibition in test [1] amounted to 32%; in test [2] it was 18%; in test [3] it was 24%.

On to `COc1ccc(CNC(=O)c2cc(=S)c(O)co2)cc1`, for which the inhibition in test [1] was 91%; in test [2], 31%; in test [3] it was 85%. Half-maximal inhibition in test [6] (IC50) was put at 13.9 µM.

Turning to `Cc1occ(O)c(=O)c1C(=O)NCc1ccc(-c2ccccc2)cc1`, the inhibition in test [1] came to 28%; in test [2] it was 15%; in test [3], 21%.

As to `Cc1occ(O)c(=O)c1C(=O)NCc1ccc(O)cc1`, the inhibition was 32% in test [1], 17% in test [2] and 24% in test [3].

In the case of `Cc1occ(O)c(=S)c1C(=O)NCc1ccc(-c2ccccc2)cc1`, the inhibition in test [1] is 45%; in test [2] it was 52%; in test [3], 94%. Further, the IC50 in test [5] stood at 23 µM.

Regarding `COc1ccc(CNC(=O)c2c(C)occ(O)c2=O)cc1`, the inhibition was determined as 18% in test [1], 15% in test [2] and 33% in test [3].

Consider `COc1ccc(CNC(=O)c2c(C)occ(O)c2=S)cc1`, for which the values for the inhibition in test [1], in test [2] and in test [3] were 36%, 49% and 69%, respectively. Also, the IC50 in test [5] is 30 µM.

Consider `CCOC(=O)c1c(C)oc(CNCc2ccc(-c3ccccc3)cc2)c(O)c1=O`, for which the inhibition in test [1] was less than 1%; in test [2], 13%; in test [3] it was 18%.

For `O=C(NCc1ccc(-c2ccccc2)cc1)c1cc(=O)c(O)co1`, the inhibition in test [1] was found to be 44%; in test [2] it was 12%; in test [3], 14%.

As for `Cc1cc(=O)c(O)c(CNCc2ccc(-c3ccccc3)cc2)o1`, the inhibition in test [1] stood at 4%; in test [2] it was 6%; in test [3], 63%. The compound further gave an IC50 in test [5] of 37.7 µM.

Regarding `Cc1cc(=O)c(O)c(COCc2ccc(-c3ccccc3)cc2)o1`, the values for the inhibition in test [1], in test [2] and in test [3] were 26%, 21% and 15%, respectively.

The values are drawn from ChEMBL document CHEMBL1153938, “Synthesis of hydroxypyrone- and hydroxythiopyrone-based matrix metalloproteinase inhibitors: developing a structure-activity relationship” (Bioorg Med Chem Lett, 2009).
